From ChEMBL document CHEMBL4000147, “Pyrrolo[2,3-b]pyridine derivatives as potent Bruton's tyrosine kinase inhibitors” (Bioorg Med Chem, 2015)

Tests used:
[1] = Clearance in Sprague-Dawley rat at 4 mg/kg, po by LC/MS/MS analysis; assay type: ADME, organism-based; details: in vivo
Outline: (§1)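 Three male SD rats (180–240 g) dosed orally, 4 mg/kg, dosing volume 5 mL/kg. Blood sampled at 2, 5, 15, 30 min and 1, 2, 4, 6, 8, 10, 24 h, centrifuged 4000 rpm 5 min at 4 °C. Plasma analysed after protein precipitation by LC/MS/MS in SRM mode with internal standard. Parameters from concentration–time data by noncompartmental analysis.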

[2] = AUClast in Sprague-Dawley rat at 4 mg/kg, po by LC/MS/MS analysis; assay type: ADME, organism-based; design: dose 4 mg/kg, route oral, time 0 - last; details: in vivo; outline: as §1
[3] = Tmax in Sprague-Dawley rat at 4 mg/kg, po by LC/MS/MS analysis; assay type: ADME, organism-based; details: in vivo; outline: as §1
[4] = Cmax in Sprague-Dawley rat at 4 mg/kg, po by LC/MS/MS analysis; assay type: ADME, organism-based; design: dose 4 mg/kg, route oral; details: in vivo; outline: as §1
[5] = Half life in Sprague-Dawley rat at 4 mg/kg, po by LC/MS/MS analysis; assay type: ADME, organism-based; details: in vivo; outline: as §1
[6] = target: T1, Tyrosine-protein kinase BTK (Homo sapiens, UniProt Q06187); assay: Inhibition of recombinant human His-tagged full length BTK expressed in baculovirus using biotin labeled peptide substrate after 1 hr by HRTF kinase/TR-FRET assay
T1 sequence (Q06187 whole entry): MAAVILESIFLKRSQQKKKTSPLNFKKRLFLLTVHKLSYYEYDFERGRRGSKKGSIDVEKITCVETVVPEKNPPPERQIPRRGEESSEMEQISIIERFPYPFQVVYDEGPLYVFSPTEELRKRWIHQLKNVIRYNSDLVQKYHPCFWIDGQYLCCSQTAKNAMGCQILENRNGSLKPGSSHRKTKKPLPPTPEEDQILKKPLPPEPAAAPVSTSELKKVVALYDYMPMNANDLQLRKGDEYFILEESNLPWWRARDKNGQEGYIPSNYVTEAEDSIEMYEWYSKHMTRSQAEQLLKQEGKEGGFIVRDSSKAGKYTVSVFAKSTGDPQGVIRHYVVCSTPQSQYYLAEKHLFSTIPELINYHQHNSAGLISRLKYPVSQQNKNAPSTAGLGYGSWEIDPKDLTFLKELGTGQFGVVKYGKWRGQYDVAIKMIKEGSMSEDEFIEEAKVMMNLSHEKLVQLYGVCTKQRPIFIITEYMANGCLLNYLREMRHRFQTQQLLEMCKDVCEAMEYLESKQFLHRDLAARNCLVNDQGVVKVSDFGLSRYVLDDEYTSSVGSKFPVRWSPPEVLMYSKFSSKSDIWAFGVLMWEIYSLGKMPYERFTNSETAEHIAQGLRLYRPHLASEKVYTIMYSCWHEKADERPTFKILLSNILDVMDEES

[7] = target: T1, Tyrosine-protein kinase BTK; assay: Inhibition of BTK in human Ramos cells assessed as inhibition of anti human IgM-induced calcium influx preincubated for 20 mins in dark followed by anti human IgM induction for 8 mins by FLIPR assay; assay type: cell-based

Structure (SMILES)	CL/F [1]	AUC(0-t) [2]	Tmax [3]	Cmax [4]	half-life [5]	IC50 [6]	IC50 [7]
CN1CCN(c2ccc(Nc3cc(-c4cccc(-n5ccc6cc(C7CC7)cc(F)c6c5=O)c4CO)cn(C)c3=O)nc2)CC1	53.3 mL/min/kg	1050 ng·h/mL	4 h	134 ng/mL	4.4 h		
CN(C)C(=O)N1CC=C(c2cc3c(-c4cccc(-n5ccc6cc(C7CC7)cc(F)c6c5=O)c4CO)ncnc3[nH]2)CC1	43.3 mL/min/kg	1790 ng·h/mL	0.8 h	422 ng/mL	5.4 h		
COc1ccc(-c2cc3c(-c4cccc(-n5ccc6cc(C7CC7)cc(F)c6c5=O)c4CO)ccnc3[nH]2)cn1						0.0683 µM	0.196 µM
O=C(c1ccc(-c2cc3c(-c4cccc(-n5ccc6cc(C7CC7)cc(F)c6c5=O)c4CO)ccnc3[nH]2)cc1)N1CCCCC1						0.038 µM	0.052 µM
Nc1cccc(-c2cc3c(-c4cccc(-n5ccc6cc(C7CC7)cc(F)c6c5=O)c4CO)ccnc3[nH]2)c1						0.11 µM	2.41 µM
CC(=O)c1ccc(-c2cc3c(-c4cccc(-n5ccc6cc(C7CC7)cc(F)c6c5=O)c4CO)ccnc3[nH]2)cc1						0.0213 µM	0.032 µM
O=C(N1CC=C(c2cc3c(-c4cccc(-n5ccc6cc(C7CC7)cc(F)c6c5=O)c4CO)ccnc3[nH]2)CC1)N1CCOCC1						0.0073 µM	0.042 µM
O=c1c2c(F)cc(C3CC3)cc2ccn1-c1cccc(-c2ccnc3[nH]c(C4=CCN(C5COC5)CC4)cc23)c1CO						0.0314 µM	0.003 µM
O=c1c2c(F)cc(C3CC3)cc2ccn1-c1cccc(-c2ccnc3[nH]c(-c4ccc(O)cc4)cc23)c1CO						0.0398 µM	0.11 µM
Cn1ccc(-c2cc3c(-c4cccc(-n5ccc6cc(C7CC7)cc(F)c6c5=O)c4CO)ccnc3[nH]2)n1						0.0206 µM	0.0095 µM
CN(C)S(=O)(=O)N1CC=C(c2cc3c(-c4cccc(-n5ccc6cc(C7CC7)cc(F)c6c5=O)c4CO)ccnc3[nH]2)CC1						0.0097 µM	0.027 µM
O=c1c2c(F)cc(C3CC3)cc2ccn1-c1cccc(-c2ccnc3[nH]c(-c4ccc(CN5CCOCC5)cc4)cc23)c1CO						0.0181 µM	0.069 µM
CC(=O)N1CC=C(c2cc3c(-c4cccc(-n5ccc6cc(C7CC7)cc(F)c6c5=O)c4CO)ccnc3[nH]2)CC1						0.0067 µM	0.012 µM
CN(C)C(=O)N1CC=C(c2cc3c(-c4cccc(-n5ccc6cc(C7CC7)cc(F)c6c5=O)c4CO)cccc3[nH]2)CC1						> 5 µM	> 5 µM
CC(=O)c1cc(-c2cc3c(-c4cccc(-n5ccc6cc(C7CC7)cc(F)c6c5=O)c4CO)ccnc3[nH]2)cs1						0.0781 µM	0.069 µM
COc1ccc(-c2cc3c(-c4cccc(-n5ccc6cc(C7CC7)cc(F)c6c5=O)c4CO)ccnc3[nH]2)cc1						0.0273 µM	0.0563 µM
CN(C)C(=O)c1ccc(-c2cc3c(-c4cccc(-n5ccc6cc(C7CC7)cc(F)c6c5=O)c4CO)ccnc3[nH]2)cc1						0.0121 µM	0.0942 µM
CN(C)C(=O)N1CC=C(c2cc3c(-c4cccc(-n5ccc6cc(C7CC7)cc(F)c6c5=O)c4CO)ccnc3[nH]2)CC1	20 mL/min/kg	3420 ng·h/mL	1.9 h	739 ng/mL	8.9 h	0.006 µM	0.014 µM
CN(C)C(=O)c1ccc(-c2nc3c(-c4cccc(-n5ccc6cc(C7CC7)cc(F)c6c5=O)c4CO)ccnc3[nH]2)cc1						0.0333 µM	0.0927 µM
O=c1c2c(F)cc(C3CC3)cc2ccn1-c1cccc(-c2ccnc3[nH]c(C4=CCNCC4)cc23)c1CO						0.0283 µM	0.003 µM
CS(=O)(=O)N1CC=C(c2cc3c(-c4cccc(-n5ccc6cc(C7CC7)cc(F)c6c5=O)c4CO)ccnc3[nH]2)CC1						0.0071 µM	0.41 µM
O=C(C1CC1)N1CC=C(c2cc3c(-c4cccc(-n5ccc6cc(C7CC7)cc(F)c6c5=O)c4CO)ccnc3[nH]2)CC1						0.0104 µM	0.016 µM
Cc1cc2c(-c3cccc(-n4ccc5cc(C6CC6)cc(F)c5c4=O)c3CO)ccnc2[nH]1						0.395 µM	0.213 µM
